Molecules are shown by their SMILES.

The values that follow come from ChEMBL document CHEMBL3098020, “Synthesis and biological evaluation of novel 2-amino-3-aroyl-4-neopentyl-5-substituted thiophene derivatives as allosteric enhancers of the A₁ adenosine receptor” (Bioorg Med Chem, 2014).

Test [1] addresses T1, Adenosine receptor A1 (Homo sapiens) (UniProt P30542).
T1 sequence (whole entry): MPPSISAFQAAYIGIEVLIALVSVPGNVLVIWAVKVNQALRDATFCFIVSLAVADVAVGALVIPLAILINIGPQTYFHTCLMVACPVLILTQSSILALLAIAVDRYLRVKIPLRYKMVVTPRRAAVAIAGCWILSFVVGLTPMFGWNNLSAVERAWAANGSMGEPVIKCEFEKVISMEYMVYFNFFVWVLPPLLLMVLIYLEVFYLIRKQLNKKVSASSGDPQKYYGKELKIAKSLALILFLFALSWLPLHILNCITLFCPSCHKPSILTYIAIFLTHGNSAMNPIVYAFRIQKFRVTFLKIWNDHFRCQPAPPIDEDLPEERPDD
The test can be described thus: Potentiation of CCPA-induced displacement of [3H]-DPCPX from human adenosine A1 receptor expressed in CHO cell membranes at 10 uM after 90 mins relative to CCPA-treated control. Summed up: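 CCPA (0.01 nM–1 µM) competition against [³H]DPCPX in hA1-CHO membranes, with or without compound at 10 µM. Nonspecific binding defined with 1 µM DPCPX. Ki calculated from IC50 by the Cheng-Prusoff equation; CCPA Ki shift given as fold change; three experiments.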

Test [2] has as its target T1, Adenosine receptor A1 (Homo sapiens). Put plainly: Potentiation of [3H]CCPA binding to human adenosine A1 receptor expressed in CHO cell membranes at 10 uM after 90 mins relative to [3H]CCPA-treated control.
The target in test [3] is T2, Adenosine receptor A3 (Homo sapiens) (UniProt P0DMS8).
T2 sequence (whole entry): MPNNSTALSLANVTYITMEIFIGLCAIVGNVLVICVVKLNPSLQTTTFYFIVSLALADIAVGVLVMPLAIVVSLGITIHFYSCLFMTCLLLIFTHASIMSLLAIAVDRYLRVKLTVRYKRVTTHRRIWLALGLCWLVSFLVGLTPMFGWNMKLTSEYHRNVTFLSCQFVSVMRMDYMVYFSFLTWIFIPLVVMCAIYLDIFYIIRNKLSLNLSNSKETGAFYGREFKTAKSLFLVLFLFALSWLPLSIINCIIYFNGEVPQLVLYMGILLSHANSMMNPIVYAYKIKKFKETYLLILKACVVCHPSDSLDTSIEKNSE
Put plainly: Displacement of [3H]-MRE-3008-F20 from human adenosine A3 receptor expressed in CHO cell membranes at 10 uM by scintillation counting analysis relative to control. The essentials:
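A3-expressing CHO membranes in 50 mM Tris-HCl, 10 mM MgCl₂, 1 mM EDTA pH 7.4 with 2 nM [³H]MRE-3008-F20. Incubated 120 min at 4 °C. Compound 10 µM in 1% DMSO final. Filtration and scintillation counting; percent inhibition of specific binding.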

Test [4] has as its target Adenosine receptor A2a (Homo sapiens) (UniProt P29274). Put plainly: Displacement of [3H]-ZM241385 from human adenosine A2A receptor expressed in CHO cell membranes at 10 uM by scintillation counting analysis relative to control. The essentials:
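A2A-expressing CHO membranes, pretreated with adenosine deaminase, in 50 mM Tris-HCl, 10 mM MgCl₂ pH 7.4 with 1 nM [³H]ZM 241385. Incubated 60 min at 4 °C. Compound 10 µM in 1% DMSO final. Filtration and scintillation counting; percent inhibition of specific binding.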

In test [5] the target is T1, Adenosine receptor A1 (Homo sapiens). The test can be described thus: Displacement of [3H]-DPCPX from human adenosine A1 receptor expressed in CHO cell membranes at 10 uM by scintillation counting analysis relative to control. Summed up:
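hA1-CHO membranes, pretreated with adenosine deaminase, in 50 mM Tris-HCl pH 7.4 with 1 nM [³H]DPCPX. Incubated 120 min at 25 °C. Compound 10 µM added from 100-fold DMSO stock, 1% DMSO final. Bound ligand collected on glass-fibre filters and counted by scintillation; percent inhibition of specific binding.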

Test [6] shares this target. Put plainly: Allosteric enhancement of human adenosine A1 receptor expressed in CHO cells assessed as inhibition of forskolin-stimulated cAMP production at 100 nM preincubated for 10 mins followed by forskolin challenge measured after 5 mins by scintillation counting analysis in presence of CCPA relative to control. In kind it is functional, cell-based. Summed up:
(§1)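 hA1-CHO cells (10⁶ cells/mL) in phosphate buffer with adenosine deaminase 1.0 IU/mL and Ro 20-1724 0.5 mM, preincubated 10 min at 37 °C. Compound added for 10 min, alone or at 100 nM with CCPA 1 pM. Forskolin 1 µM added for 5 min, stopped with cold 6% TCA. cAMP measured by [³H]-cAMP competition protein-binding assay; percent inhibition versus control; three experiments.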

For test [7] the target is unchanged. Put plainly: Allosteric enhancement of human adenosine A1 receptor expressed in CHO cells assessed as inhibition of forskolin-stimulated cAMP production at 10 uM preincubated for 10 mins followed by forskolin challenge measured after 5 mins by scintillation counting analysis relative to control. In kind it is functional, cell-based. Summed up:
as §1

Chain of Adenosine receptor A2a (Homo sapiens) (P29274 whole entry): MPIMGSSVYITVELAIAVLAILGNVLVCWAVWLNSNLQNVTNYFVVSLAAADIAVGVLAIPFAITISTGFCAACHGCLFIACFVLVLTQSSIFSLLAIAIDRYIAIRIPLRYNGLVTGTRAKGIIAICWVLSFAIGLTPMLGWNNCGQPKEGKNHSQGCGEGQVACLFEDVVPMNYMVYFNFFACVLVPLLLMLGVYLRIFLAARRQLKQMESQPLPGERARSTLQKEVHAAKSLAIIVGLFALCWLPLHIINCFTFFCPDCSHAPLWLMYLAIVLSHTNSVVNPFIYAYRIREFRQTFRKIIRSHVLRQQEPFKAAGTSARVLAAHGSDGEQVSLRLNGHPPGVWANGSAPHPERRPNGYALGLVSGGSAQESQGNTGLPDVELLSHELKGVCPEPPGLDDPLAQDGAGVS

With `COc1ccc(-c2sc(N)c(C(=O)c3ccc(Cl)cc3)c2C)cc1`, the figures for the fold change (FC) in test [1] and in test [2] were 1.8 and 2.1, respectively. The inhibition amounted to 1% in test [3]; 1% in test [4]; 1% in test [5]; 22% in test [6]; 24% in test [7].
As for `CC(C)(C)Cc1c(-c2ccc(OC(F)(F)F)cc2)sc(N)c1C(=O)c1ccc(Cl)cc1`, the figures for the fold change (FC) in test [1] and in test [2] were 4.6 and 6.4, respectively. For the same compound, the inhibition in test [3] is 1%; in test [4] it was 1%; in test [5], 1%; in test [6], 55%; in test [7], 56%.
As for `Cc1noc(C)c1-c1sc(N)c(C(=O)c2ccc(Cl)cc2)c1CC(C)(C)C`, the figures for the fold change (FC) in test [1] and in test [2] were 1.1 and 1.4, respectively. The inhibition amounted to 1% in test [3]; 1% in test [4]; 1% in test [5]; 19% in test [6]; 12% in test [7].
Consider `CC(C)(C)Cc1c(-c2ccc3c(c2)OCO3)sc(N)c1C(=O)c1ccc(Cl)cc1`, for which the fold change (FC) in test [1] stood at 5.2; in test [2] it was 6.6. Also, the inhibition in test [3] was found to be 1%; in test [4], 1%; in test [5], 1%; in test [6] it was 59%; in test [7], 61%.
Regarding `CC(C)(C)Cc1c(-c2ccccn2)sc(N)c1C(=O)c1ccc(Cl)cc1`, the results for the fold change (FC) in test [1] and in test [2] were 2.2 and 3.5, respectively. Moreover, the inhibition is 1% in test [3]; 1% in test [4]; 1% in test [5]; 43% in test [6]; 40% in test [7].
For `Cc1cccc(-c2sc(N)c(C(=O)c3ccc(Cl)cc3)c2CC(C)(C)C)c1`, the fold change (FC) is 4.1 in test [1] and 4.7 in test [2]. In addition, the inhibition is 1% in test [3]; 1% in test [4]; 1% in test [5]; 51% in test [6]; 47% in test [7].
For `CC(C)(C)Cc1c(-c2ccco2)sc(N)c1C(=O)c1ccc(Cl)cc1`, the fold change (FC) in test [1] was found to be 3.5; in test [2] it was 5.1. The inhibition in test [3] is 1%; in test [4], 1%; in test [5] it was 1%; in test [6] it was 47%; in test [7] it was 49%.
For the compound `Cc1ccc(-c2sc(N)c(C(=O)c3ccc(Cl)cc3)c2CC(C)(C)C)cc1`, the figures for the fold change (FC) in test [1] and in test [2] were 6 and 6.4, respectively. The inhibition came out at 1% in test [3]; 1% in test [4]; 1% in test [5]; 58% in test [6]; 57% in test [7].
On to `CC(C)(C)Cc1csc(N)c1C(=O)c1cccc(C(F)(F)F)c1`, for which the figures for the fold change (FC) in test [1] and in test [2] were 1.7 and 2.6, respectively. Also, the inhibition in test [3] was 1%; in test [4], 1%; in test [5], 1%; in test [6], 30%; in test [7] it was 28%.
With `CC(C)(C)Cc1c(-c2ccccc2)sc(N)c1C(=O)c1ccc(Cl)c(Cl)c1`, the fold change (FC) in test [1] was 4.8; in test [2], 5.9. Moreover, the inhibition stood at 6% in test [3]; 1% in test [4]; 1% in test [5]; 57% in test [6]; 56% in test [7].
For the compound `CC(C)(C)Cc1c(-c2c(F)cccc2F)sc(N)c1C(=O)c1ccc(Cl)cc1`, the results for the fold change (FC) in test [1] and in test [2] were 2.4 and 4.2, respectively. Besides, the inhibition amounted to 1% in test [3]; 2% in test [4]; 1% in test [5]; 46% in test [6]; 45% in test [7].
Regarding `COc1ccc(-c2sc(N)c(C(=O)c3ccc(C)cc3)c2CC(C)(C)C)cc1`, the fold change (FC) in test [1] was determined as 5.4; in test [2] it was 7.4. Moreover, the inhibition was determined as 5% in test [3]; 3% in test [4]; 1% in test [5]; 60% in test [6]; 64% in test [7].
For `Cc1ccc(C(=O)c2c(N)sc(Br)c2CC(C)(C)C)cc1`, the fold change (FC) in test [1] was 4.3; in test [2], 6.4. In addition, the inhibition in test [3] worked out at 1%; in test [4] it was 1%; in test [5], 1%; in test [6] it was 63%; in test [7] it was 61%.
On to `CC(C)(C)Cc1c(-c2ccc(F)cc2F)sc(N)c1C(=O)c1ccc(Cl)cc1`, for which the fold change (FC) is 3.6 in test [1] and 5.3 in test [2]. Besides, the inhibition in test [3] stood at 1%; in test [4], 1%; in test [5], 1%; in test [6], 49%; in test [7] it was 48%.
As for `CC(C)(C)Cc1c(/C=C/c2ccc(Cl)cc2)sc(N)c1C(=O)c1ccc(Cl)cc1`, the fold change (FC) in test [1] is 2.8; in test [2], 4.8. Besides, the inhibition in test [3] came to 11%; in test [4], 1%; in test [5], 1%; in test [6], 53%; in test [7], 51%.
Turning to `CC(C)(C)Cc1c(-c2ccccc2)sc(N)c1C(=O)c1cccc(C(F)(F)F)c1`, the fold change (FC) in test [1] was 3.6; in test [2], 4. The inhibition stood at 1% in test [3]; 1% in test [4]; 1% in test [5]; 39% in test [6]; 38% in test [7].
With `CC(C)(C)Cc1c(Br)sc(N)c1C(=O)c1cccc(Cl)c1`, the results for the fold change (FC) in test [1] and in test [2] were 2.4 and 3.6, respectively. Besides, the inhibition in test [3] was determined as 1%; in test [4], 1%; in test [5], 1%; in test [6], 48%; in test [7], 45%.
For `Cc1csc(N)c1C(=O)c1ccc(Cl)cc1`, the fold change (FC) in test [1] was 1.6; in test [2], 1.5. In addition, the inhibition came to 1% in test [3]; 1% in test [4]; 1% in test [5]; 18% in test [6]; 16% in test [7].
In the case of `CC(C)(C)Cc1c(-c2ccc(F)cc2)sc(N)c1C(=O)c1ccc(Cl)cc1`, the fold change (FC) stood at 3.7 in test [1] and 5.5 in test [2]. In addition, the inhibition is 9% in test [3]; 1% in test [4]; 1% in test [5]; 52% in test [6]; 50% in test [7].
Consider `CC(C)(C)Cc1c(Br)sc(N)c1C(=O)c1cccc(C(F)(F)F)c1`, for which the fold change (FC) in test [1] is 3; in test [2], 4.4. Also, the inhibition turned out to be 4% in test [3]; 1% in test [4]; 1% in test [5]; 50% in test [6]; 49% in test [7].
